From ChEMBL document CHEMBL1131294, “Universal template approach to drug design: polyamines as selective muscarinic receptor antagonists” (J Med Chem, 1998)

Assays:
[1] = biological target: Muscarinic acetylcholine receptor M3 (Cavia porcellus, UniProt Q8VH26); test: Antagonist affinity evaluated against Muscarinic acetylcholine receptor M3 in isolated guinea pig longitudinal Ileum.; assay type: functional, tissue-based; details: read-out: pA2 (converted)
In short: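 Guinea pig left atria (M2, negative inotropism, electrically driven at 1 Hz) and ileum longitudinal muscle (M3, contraction). Agonist: arecaidine propargyl ester. Ileum: isotonic recording, at least 30 min equilibration. APE curves (0.01-0.5 µM) taken at 30-min intervals, the second curve serving as control. After 60 min antagonist incubation the curve was repeated. Dose ratios at agonist EC50, 3-6 antagonist concentrations, 4-6 replicates each; pA2 from Schild plots constrained to slope -1.0.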

[2] = biological target: Muscarinic acetylcholine receptor M2 (Cavia porcellus); test: Antagonist affinity evaluated against Muscarinic acetylcholine receptor M2 in isolated guinea pig left atrium; details: read-out: pA2 (converted)
[3] = biological target: T1, Muscarinic acetylcholine receptor M4 (Rattus norvegicus, UniProt P08485); test: […] to Muscarinic acetylcholine receptor M4
T1 sequence (P08485 whole entry): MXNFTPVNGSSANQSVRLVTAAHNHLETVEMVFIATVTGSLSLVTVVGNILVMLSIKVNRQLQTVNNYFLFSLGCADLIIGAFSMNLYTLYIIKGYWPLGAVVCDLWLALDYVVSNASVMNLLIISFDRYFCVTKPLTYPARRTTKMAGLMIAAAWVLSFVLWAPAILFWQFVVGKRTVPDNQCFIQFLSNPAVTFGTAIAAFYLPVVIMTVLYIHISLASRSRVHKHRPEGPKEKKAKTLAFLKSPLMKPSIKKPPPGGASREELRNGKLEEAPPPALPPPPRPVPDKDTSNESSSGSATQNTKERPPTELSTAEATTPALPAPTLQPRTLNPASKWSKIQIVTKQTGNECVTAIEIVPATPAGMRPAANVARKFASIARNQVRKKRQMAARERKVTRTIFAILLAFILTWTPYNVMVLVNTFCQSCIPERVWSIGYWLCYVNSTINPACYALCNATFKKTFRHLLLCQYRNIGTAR
In short: (§1)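 Competition against 0.7-0.8 nM [3H]NMS using homogenates of rat heart (M2) or submaxillary gland (M3), 500 µg protein each, or NG 108-15 cells (M4), 600 µg protein. Incubation 2 h at 25 °C in 50 mM sodium phosphate pH 7.4 with 2 mM MgCl2 and 1% BSA. Nonspecific binding defined with 10 µM atropine. Filtration; Ki by Cheng-Prusoff; at least three experiments, each in triplicate.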

[4] = biological target: T2, Muscarinic acetylcholine receptor M1 (Rattus norvegicus, UniProt P08482); test: Binding affinity for rat cortex Muscarinic acetylcholine receptor M1
T2 sequence (P08482 whole entry): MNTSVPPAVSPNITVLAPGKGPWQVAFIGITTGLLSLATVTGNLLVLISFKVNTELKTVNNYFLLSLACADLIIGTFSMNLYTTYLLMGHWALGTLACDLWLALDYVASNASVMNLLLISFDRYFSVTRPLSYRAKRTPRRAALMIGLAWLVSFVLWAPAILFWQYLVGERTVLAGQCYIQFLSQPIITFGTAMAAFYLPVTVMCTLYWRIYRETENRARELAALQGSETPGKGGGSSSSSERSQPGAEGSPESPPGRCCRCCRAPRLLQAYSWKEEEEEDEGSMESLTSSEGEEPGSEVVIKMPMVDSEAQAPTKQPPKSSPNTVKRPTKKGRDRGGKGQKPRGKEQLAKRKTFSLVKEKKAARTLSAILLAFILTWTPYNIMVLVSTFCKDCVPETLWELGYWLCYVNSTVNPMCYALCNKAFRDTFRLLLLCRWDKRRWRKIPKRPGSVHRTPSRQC
In short: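 Rat cerebral cortex homogenate (200 µg protein) competed against 5 nM [3H]pirenzepine. Incubation 2 h at 25 °C in 50 mM sodium phosphate pH 7.4 with 2 mM MgCl2 and 1% BSA. Nonspecific binding defined with 10 µM atropine. Filtration on PEI-soaked glass-fiber filters. Ki by Cheng-Prusoff; at least three experiments, each in triplicate.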

[5] = biological target: Muscarinic acetylcholine receptor M3 (Rattus norvegicus, UniProt P08483); test: Inhibition of [3H]NMS binding to rat submaxillary gland Muscarinic acetylcholine receptor M3; in short: as §1
[6] = biological target: T3, Muscarinic acetylcholine receptor M2 (Rattus norvegicus, UniProt P10980); test: Inhibition of [3H]NMS binding to rat heart Muscarinic acetylcholine receptor M2
T3 sequence (P10980 whole entry): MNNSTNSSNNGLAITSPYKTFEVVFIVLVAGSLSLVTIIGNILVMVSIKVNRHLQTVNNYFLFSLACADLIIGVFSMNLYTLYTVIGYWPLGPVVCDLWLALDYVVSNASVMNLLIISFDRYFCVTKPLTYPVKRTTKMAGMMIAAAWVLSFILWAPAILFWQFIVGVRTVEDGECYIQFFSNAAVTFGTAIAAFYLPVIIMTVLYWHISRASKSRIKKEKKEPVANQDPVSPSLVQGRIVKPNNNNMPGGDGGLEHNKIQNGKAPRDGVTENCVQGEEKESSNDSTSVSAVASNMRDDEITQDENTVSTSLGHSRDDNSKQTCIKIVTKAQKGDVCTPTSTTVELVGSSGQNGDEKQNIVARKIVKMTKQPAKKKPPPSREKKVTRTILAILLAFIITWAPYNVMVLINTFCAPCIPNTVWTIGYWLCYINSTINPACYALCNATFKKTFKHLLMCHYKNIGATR

Sequence of Muscarinic acetylcholine receptor M3 (Cavia porcellus, UniProt Q8VH26) (Q8VH26 whole entry): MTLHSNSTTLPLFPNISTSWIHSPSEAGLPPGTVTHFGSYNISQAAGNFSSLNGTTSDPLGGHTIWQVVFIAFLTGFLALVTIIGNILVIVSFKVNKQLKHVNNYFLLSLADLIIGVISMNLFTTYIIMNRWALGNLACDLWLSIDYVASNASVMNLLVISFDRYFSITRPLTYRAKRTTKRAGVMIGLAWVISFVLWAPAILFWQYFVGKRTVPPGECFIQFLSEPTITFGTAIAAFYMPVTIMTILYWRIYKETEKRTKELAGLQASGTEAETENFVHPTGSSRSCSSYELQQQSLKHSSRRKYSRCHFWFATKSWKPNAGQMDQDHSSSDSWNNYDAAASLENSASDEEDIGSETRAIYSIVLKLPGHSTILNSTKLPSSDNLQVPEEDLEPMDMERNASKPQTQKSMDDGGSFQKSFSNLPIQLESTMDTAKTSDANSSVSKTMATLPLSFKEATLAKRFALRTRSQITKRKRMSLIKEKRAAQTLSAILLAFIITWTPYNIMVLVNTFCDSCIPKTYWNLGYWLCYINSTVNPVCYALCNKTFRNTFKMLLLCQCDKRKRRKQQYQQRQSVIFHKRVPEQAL
Sequence of Muscarinic acetylcholine receptor M3 (Rattus norvegicus, UniProt P08483) (P08483 whole entry): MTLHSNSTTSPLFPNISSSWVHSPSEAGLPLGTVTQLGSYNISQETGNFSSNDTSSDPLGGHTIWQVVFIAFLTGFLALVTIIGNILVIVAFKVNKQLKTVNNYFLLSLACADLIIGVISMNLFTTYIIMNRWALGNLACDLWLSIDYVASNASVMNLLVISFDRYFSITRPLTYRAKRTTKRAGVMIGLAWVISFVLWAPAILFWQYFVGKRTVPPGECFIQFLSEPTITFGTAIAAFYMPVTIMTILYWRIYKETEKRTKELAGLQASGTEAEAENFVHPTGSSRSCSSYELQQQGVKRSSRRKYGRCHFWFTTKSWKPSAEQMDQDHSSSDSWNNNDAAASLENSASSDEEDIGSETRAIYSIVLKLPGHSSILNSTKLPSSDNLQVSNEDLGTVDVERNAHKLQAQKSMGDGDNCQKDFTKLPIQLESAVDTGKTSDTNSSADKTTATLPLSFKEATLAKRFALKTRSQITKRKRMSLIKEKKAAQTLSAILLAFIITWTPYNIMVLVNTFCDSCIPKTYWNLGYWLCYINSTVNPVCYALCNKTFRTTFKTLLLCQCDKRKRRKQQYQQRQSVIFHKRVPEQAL

Kb [1]	Kb [2]	Ki [3]	Ki [4]	Ki [5]	Ki [6]	SMILES
17 nM	2.69 nM	–	–	–	–	CN(CCCCCCN)CCCCCCCCN(C)CCCCCCNCCC(=O)N1c2ccccc2C(=O)Nc2cccnc21
19.5 nM	0.977 nM	–	–	–	–	CN(CCCCCCN)CCCCCCCCN(C)CCCCCCNCCCCC(=O)N1c2ccccc2C(=O)Nc2cccnc21
4.79 nM	–	1.45 nM	0.501 nM	3.02 nM	–	CN(CCCCCCN)CCCCCCCCN(C)CCCCCCNCCCC(=O)N1c2ccccc2C(=O)Nc2cccnc21
363 nM	–	32.4 nM	–	955 nM	–	COc1ccccc1CNCCCCCCNCCCCCCCCNCCCCCCNCc1ccccc1OC [METHOCTRAMINE]
1620 nM	–	158 nM	25.1 nM	2510 nM	–	CN(CCCCCCCCN(C)CCCCCCN(CC(=O)N1c2ccccc2NC(=O)c2cccnc21)CC(=O)N1c2ccccc2NC(=O)c2cccnc21)CCCCCCN(CC(=O)N1c2ccccc2NC(=O)c2cccnc21)CC(=O)N1c2ccccc2NC(=O)c2cccnc21
1.86 nM	0.457 nM	–	–	–	–	CN(CCCCCCCCN(C)C(=O)CCCCCNCCCC(=O)N1c2ccccc2C(=O)Nc2cccnc21)C(=O)CCCCCN
437 nM	9.77 nM	20 nM	316 nM	158 nM	44.7 nM	CN(CCCCCCCCN(C)C(=O)CCCCCNCC(=O)N1c2ccccc2C(=O)Nc2cccnc21)C(=O)CCCCCN
275 nM	–	15.8 nM	4.37 nM	331 nM	–	CN(CCCCCCN)CCCCCCCCN(C)CCCCCCNCC(=O)N1c2ccccc2C(=O)Nc2cccnc21
112 nM	–	2.82 nM	14.8 nM	115 nM	–	CN(CCCCCCCCN(C)CCCCCCNCC(=O)N1c2ccccc2NC(=O)c2ccccc21)CCCCCCNCC(=O)N1c2ccccc2NC(=O)c2ccccc21
13.8 nM	–	63.1 nM	63.1 nM	70.8 nM	–	CN(CCCCCCCCN(C)C(=O)CCCCCNCCCCC(=O)N1c2ccccc2C(=O)Nc2cccnc21)C(=O)CCCCCN
537 nM	5.25 nM	36.3 nM	14.5 nM	2570 nM	20.9 nM	CN(CCCCCCCCN(C)CCCCCCNCC(=O)N1c2ccccc2NC(=O)c2cccnc21)CCCCCCNCC(=O)N1c2ccccc2NC(=O)c2cccnc21
44.7 nM	0.2 nM	41.7 nM	0.955 nM	110 nM	0.437 nM	CN(CCCCCCCCN(C)CCCCCCN(CC(=O)N1c2ccccc2NC(=O)c2ccccc21)CC(=O)N1c2ccccc2NC(=O)c2ccccc21)CCCCCCNCC(=O)N1c2ccccc2NC(=O)c2ccccc21
912 nM	2.51 nM	39.8 nM	12.6 nM	398 nM	0.912 nM	CN(CCCCCCCCN(C)CCCCCCN(CC(=O)N1c2ccccc2NC(=O)c2cccnc21)CC(=O)N1c2ccccc2NC(=O)c2cccnc21)CCCCCCNCC(=O)N1c2ccccc2NC(=O)c2cccnc21
2140 nM	17.8 nM	–	–	–	–	CN(CCCCCCCCN(C)C(=O)CCCCCN(CC(=O)N1c2ccccc2C(=O)Nc2cccnc21)CC(=O)N1c2ccccc2C(=O)Nc2cccnc21)C(=O)CCCCCN(CC(=O)N1c2ccccc2C(=O)Nc2cccnc21)CC(=O)N1c2ccccc2C(=O)Nc2cccnc21
18.2 nM	9.12 nM	–	–	–	–	CN(CCCCCCCCN(C)C(=O)CCCCCNCCC(=O)N1c2ccccc2C(=O)Nc2cccnc21)C(=O)CCCCCN
550 nM	–	158 nM	50.1 nM	5750 nM	–	CN(CCCCCCCCN(C)C(=O)CCCCCN(CC(=O)N1c2ccccc2C(=O)Nc2cccnc21)CC(=O)N1c2ccccc2C(=O)Nc2cccnc21)C(=O)CCCCCNCC(=O)N1c2ccccc2C(=O)Nc2cccnc21

SMILES	Kb [1]	Kb [2]	Ki [3]	Ki [4]	Ki [5]	Ki [6]
CN(CCCCCCCCN(C)CCCCCCN(CC(=O)N1c2ccccc2C(=O)Nc2cccnc21)CC(=O)N1c2ccccc2C(=O)Nc2cccnc21)CCCCCCNCC(=O)N1c2ccccc2C(=O)Nc2cccnc21 [TRIPITRAMINE]	–	–	11.5 nM	3.55 nM	148 nM	–
CN(CCCCCCCCN(C)C(=O)CCCCCN(CC(=O)N1c2ccccc2C(=O)Nc2cccnc21)CC(=O)N1c2ccccc2C(=O)Nc2cccnc21)C(=O)CCCCCN	7240 nM	5620 nM	–	–	–	–
CN(CCCCCCCCN(C)C(=O)CCCCCNCC(=O)N1c2ccccc2C(=O)Nc2cccnc21)C(=O)CCCCCNCC(=O)N1c2ccccc2C(=O)Nc2cccnc21	72.4 nM	0.501 nM	–	–	–	–
